Measured values from PMC7227796 (ACS chemical neuroscience, 2020).
Like-named read-outs stand apart in the source and are kept apart here. Marks after values point to notes of the source that are not given here.

Columns and labels:
GluK3 = GluK3 (Rattus norvegicus, UniProt P42264); assay: Radioligand binding at recombinant homomeric GluK3; conditions: for GluK3 % specific binding (Table 5): mean ± SD, ligand concentration not given
How it was run: (§1)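 Membranes from sf9 cells expressing rat homomeric GluK1, GluK2 or GluK3 were incubated in 50 mM Tris-HCl, pH 7.1, for 2 h at 4 °C. Radioligand was [3H]-(S)-NF608 for GluK1 and [3H]kainic acid for GluK2 and GluK3. Samples were filtered on GF/B, washed twice with ice-cold buffer, dried for 1 h at 70 °C and counted by scintillation. Ki came from 12–16-point triplicate curves. Single-point % specific binding is mean ± SD of three experiments, at 10 μM test compound where stated.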

native NMDA receptors = assay: Radioligand binding at native NMDA receptors; design: species or system rat; conditions: for NMDA pKi with SEM (in brackets) / Ki: rat synaptosomes, [3H]CGP-39653; for Ki: read-out: NMDA Ki, native iGluRs (synaptosomes)
How it was run: (§2)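 Rat cortical synaptosomal membranes were labelled with 5 nM [3H]AMPA (AMPA), 5 nM [3H]KA (KA) or [3H]CGP39653 (NMDA). Test compound was run at 12–16 concentrations in triplicate, with three to six independent experiments. Cpm were fitted by nonlinear regression. Values are reported as pIC50 for AMPA and KA and as pKi for NMDA, each as mean with SEM.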

native KA receptors = assay: Radioligand binding at native KA receptors; conditions: rat synaptosomes, [3H]KA
How it was run: as §2

native AMPA receptors = assay: Radioligand binding at native AMPA receptors; conditions: rat synaptosomes, [3H]AMPA; for IC50: read-out: AMPA IC50, native iGluRs (synaptosomes)
How it was run: as §2

GluK2 = GluK2 (Rattus norvegicus, UniProt P42260); assay: Radioligand binding at recombinant homomeric GluK2; conditions: for GluK2 % specific binding (Table 5): mean ± SD, ligand concentration not given
How it was run: as §1

GluK1 = GluK1 (Rattus norvegicus, UniProt P22756); assay: Radioligand binding at recombinant homomeric GluK1; conditions: for GluK1 % specific binding (Table 5): [3H]NF608, mean ± SD, ligand concentration not given
How it was run: as §1

[1] = target: GluN1/GluN2B NMDA receptor (Rattus norvegicus, UniProt P35439+Q00960); assay: Two-electrode voltage-clamp recordings, Xenopus oocytes expressing GluN1/GluN2B; type: cell-based
How it was run: (§3)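 Xenopus oocytes were injected with rat GluN1-1a and GluN2A, 2B, 2C or 2D cRNA at a 1:2 ratio. Two-electrode voltage clamp was run 2–6 days later at room temperature and −40 mV. Bath was 90 NaCl, 1 KCl, 10 HEPES, 0.5 BaCl2, 0.01 EDTA (mM), pH 7.4. Currents were evoked by 1 μM glutamate plus 100 μM glycine, with test compound gravity-perfused. Hill fits gave IC50 per oocyte (5–6 oocytes). Ki was derived by Cheng-Prusoff using earlier glutamate EC50 values.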

[2] = target: GluN1/GluN2D NMDA receptor (Rattus norvegicus, UniProt P35439+Q62645); assay: Two-electrode voltage-clamp recordings, Xenopus oocytes expressing GluN1/GluN2D; type: cell-based
How it was run: as §3

[3] = target: GluN1/GluN2A NMDA receptor (Rattus norvegicus, UniProt P35439+Q00959); assay: Two-electrode voltage-clamp recordings, Xenopus oocytes expressing GluN1/GluN2A; type: cell-based
How it was run: as §3

[4] = target: GluN1/GluN2C NMDA receptor (Rattus norvegicus, UniProt P35439+Q00961); assay: Two-electrode voltage-clamp recordings, Xenopus oocytes expressing GluN1/GluN2C; type: cell-based
How it was run: as §3

[5] = read-out: GluK3 Ki, cloned homomeric iGluRs, [3H]KA, mean ± SEM
[6] = read-out: GluK2 Ki, cloned homomeric iGluRs, [3H]KA, mean ± SEM
[7] = 10 μM ligand concentration, [3H]KA, mean ± SD (Tables 2, 4)

Chain of GluK3 (P42264 32-919): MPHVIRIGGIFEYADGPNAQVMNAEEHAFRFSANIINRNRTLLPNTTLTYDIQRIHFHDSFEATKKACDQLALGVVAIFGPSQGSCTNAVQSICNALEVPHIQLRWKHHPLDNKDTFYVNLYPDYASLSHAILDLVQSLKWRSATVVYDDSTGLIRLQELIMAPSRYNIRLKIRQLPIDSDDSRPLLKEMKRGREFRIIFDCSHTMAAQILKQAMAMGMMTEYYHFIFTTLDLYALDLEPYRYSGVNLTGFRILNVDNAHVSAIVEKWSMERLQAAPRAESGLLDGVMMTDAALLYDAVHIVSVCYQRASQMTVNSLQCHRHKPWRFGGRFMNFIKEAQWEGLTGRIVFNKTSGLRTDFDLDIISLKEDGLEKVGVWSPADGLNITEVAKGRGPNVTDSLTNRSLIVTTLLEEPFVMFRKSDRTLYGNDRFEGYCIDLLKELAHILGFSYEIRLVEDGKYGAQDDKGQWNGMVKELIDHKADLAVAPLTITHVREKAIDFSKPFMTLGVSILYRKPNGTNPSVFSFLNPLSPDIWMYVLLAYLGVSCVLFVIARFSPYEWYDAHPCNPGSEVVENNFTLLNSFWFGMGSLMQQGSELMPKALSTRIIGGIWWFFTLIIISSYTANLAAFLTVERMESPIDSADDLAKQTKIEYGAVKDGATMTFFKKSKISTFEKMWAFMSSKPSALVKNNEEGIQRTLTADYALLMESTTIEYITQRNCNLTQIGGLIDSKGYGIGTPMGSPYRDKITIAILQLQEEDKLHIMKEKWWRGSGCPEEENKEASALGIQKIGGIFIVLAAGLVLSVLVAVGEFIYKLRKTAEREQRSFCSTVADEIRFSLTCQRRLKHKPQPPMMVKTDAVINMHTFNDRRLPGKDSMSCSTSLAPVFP
Chain of GluK2 (P42260 32-908): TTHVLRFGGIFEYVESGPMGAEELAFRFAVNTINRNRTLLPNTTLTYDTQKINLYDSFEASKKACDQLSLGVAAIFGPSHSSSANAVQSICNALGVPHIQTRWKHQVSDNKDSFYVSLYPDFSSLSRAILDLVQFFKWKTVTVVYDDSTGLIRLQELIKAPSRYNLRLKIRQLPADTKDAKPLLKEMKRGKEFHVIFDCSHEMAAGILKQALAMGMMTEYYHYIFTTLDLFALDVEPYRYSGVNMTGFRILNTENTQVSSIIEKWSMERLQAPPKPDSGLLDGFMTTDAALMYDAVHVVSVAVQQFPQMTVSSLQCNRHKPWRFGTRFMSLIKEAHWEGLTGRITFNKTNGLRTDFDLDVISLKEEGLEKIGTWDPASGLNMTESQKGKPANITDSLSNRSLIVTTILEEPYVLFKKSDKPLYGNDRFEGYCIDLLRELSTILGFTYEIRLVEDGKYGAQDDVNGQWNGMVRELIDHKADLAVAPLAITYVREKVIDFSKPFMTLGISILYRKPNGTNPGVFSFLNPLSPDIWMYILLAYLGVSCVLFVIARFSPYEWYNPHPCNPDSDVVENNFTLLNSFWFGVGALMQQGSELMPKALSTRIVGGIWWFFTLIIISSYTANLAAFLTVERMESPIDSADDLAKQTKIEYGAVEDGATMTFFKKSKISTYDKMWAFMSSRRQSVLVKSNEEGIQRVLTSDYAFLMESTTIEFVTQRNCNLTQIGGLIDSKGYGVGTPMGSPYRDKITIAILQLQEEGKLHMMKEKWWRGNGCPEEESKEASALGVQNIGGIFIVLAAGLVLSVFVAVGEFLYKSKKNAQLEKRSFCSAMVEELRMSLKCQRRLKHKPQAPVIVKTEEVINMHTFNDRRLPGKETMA
Chain of GluK1 (P22756 31-920 isoform P22756-4 limits assumed): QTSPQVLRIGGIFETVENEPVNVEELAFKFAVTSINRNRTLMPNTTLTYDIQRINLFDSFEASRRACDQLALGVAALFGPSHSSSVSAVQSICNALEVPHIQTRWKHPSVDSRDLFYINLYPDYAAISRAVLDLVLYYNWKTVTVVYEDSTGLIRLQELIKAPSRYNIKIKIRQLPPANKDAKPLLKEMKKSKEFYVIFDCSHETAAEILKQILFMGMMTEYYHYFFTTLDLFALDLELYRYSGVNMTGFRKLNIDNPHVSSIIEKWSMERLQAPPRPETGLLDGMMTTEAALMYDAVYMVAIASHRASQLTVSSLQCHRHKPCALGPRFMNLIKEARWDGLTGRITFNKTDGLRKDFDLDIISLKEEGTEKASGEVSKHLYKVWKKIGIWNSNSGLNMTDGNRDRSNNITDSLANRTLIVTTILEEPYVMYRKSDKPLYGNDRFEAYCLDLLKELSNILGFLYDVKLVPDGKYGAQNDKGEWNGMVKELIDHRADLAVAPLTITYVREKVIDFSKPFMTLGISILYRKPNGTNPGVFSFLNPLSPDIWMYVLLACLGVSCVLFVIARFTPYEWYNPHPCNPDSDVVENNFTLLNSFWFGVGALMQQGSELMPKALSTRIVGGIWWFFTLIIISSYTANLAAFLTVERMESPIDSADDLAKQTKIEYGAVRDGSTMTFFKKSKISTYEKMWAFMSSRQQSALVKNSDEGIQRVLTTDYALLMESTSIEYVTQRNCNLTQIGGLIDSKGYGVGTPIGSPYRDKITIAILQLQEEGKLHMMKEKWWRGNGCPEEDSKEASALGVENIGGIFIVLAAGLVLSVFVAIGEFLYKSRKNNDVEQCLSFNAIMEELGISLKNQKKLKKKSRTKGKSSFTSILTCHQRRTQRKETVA
Chain of GluN1/GluN2C NMDA receptor (Q00961 20-1237, other chains not shown): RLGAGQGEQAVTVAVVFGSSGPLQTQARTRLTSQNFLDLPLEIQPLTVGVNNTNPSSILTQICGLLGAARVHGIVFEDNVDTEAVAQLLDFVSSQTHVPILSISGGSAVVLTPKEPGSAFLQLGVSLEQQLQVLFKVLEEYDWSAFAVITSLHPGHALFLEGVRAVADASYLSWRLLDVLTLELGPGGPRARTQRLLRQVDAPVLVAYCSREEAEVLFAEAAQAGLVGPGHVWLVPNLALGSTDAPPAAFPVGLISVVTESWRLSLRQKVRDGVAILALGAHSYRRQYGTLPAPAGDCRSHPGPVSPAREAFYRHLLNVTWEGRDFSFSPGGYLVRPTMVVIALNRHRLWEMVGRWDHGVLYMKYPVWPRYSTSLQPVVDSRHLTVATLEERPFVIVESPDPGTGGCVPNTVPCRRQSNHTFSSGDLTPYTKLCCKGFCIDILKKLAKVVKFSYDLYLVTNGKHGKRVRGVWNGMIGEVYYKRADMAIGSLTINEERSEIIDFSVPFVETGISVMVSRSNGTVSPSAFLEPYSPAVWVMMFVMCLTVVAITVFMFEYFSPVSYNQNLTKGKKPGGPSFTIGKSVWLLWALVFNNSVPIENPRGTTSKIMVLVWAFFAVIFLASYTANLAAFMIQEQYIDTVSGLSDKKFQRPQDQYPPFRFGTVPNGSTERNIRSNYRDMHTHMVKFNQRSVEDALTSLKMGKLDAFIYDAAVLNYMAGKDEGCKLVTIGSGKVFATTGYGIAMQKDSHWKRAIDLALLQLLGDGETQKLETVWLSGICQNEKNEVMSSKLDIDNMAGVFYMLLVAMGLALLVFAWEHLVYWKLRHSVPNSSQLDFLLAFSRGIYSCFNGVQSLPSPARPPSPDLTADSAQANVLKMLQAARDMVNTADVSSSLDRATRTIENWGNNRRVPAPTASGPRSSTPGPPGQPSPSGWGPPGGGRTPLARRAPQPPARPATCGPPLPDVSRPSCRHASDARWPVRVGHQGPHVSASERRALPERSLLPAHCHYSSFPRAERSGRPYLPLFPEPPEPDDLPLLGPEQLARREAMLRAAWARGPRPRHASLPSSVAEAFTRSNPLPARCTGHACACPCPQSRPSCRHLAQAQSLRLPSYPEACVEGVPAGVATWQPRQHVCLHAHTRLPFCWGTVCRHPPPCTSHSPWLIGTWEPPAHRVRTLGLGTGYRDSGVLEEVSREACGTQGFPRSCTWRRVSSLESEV

Compound | Ki (GluK3; [5]) | NMDA pKi with SEM (in brackets) (native NMDA receptors) | Ki (native NMDA receptors) | KA IC50, native iGluRs (synaptosomes) (native KA receptors) | KA pIC50 with SEM (in brackets) (native KA receptors) | AMPA pIC50 with SEM (in brackets) (native AMPA receptors) | IC50 (native AMPA receptors) | Ki (GluK2; [6]) | Ki (GluK3) | Ki (GluK1) | Ki (GluK2) | GluK2 % specific binding (Table 5) (GluK2; [3H]KA) | other results
Cl.Cl.Nc1cc(C(=O)O)cc([C@H]2CCN[C@@H]2C(=O)O)c1 (racemic) [(±)-5j, (±)-2,3-trans-(3-Amino-5-carboxyphenyl)pyrrolidine-2-carboxylic acid dihydrochloride] | 19.3 ± 0.9 µM | 4.87±0.05 | 14 µM | 86 µM | 4.07±0.04 | 4.29±0.07 | 52 µM | > 100 µM | – | – | – | – | –
Cc1ccc(S(=O)(=O)Nc2cc(C(=O)O)cc([C@H]3CCN[C@@H]3C(=O)O)c2)cc1.Cl (racemic) [(±)-5k, (±)-2,3-trans-(3-Carboxy-5-((4-methylphenyl)sulfonamido)phenyl)pyrrolidine-2-carboxylic acid hydrochloride] | 10.9 ± 0.5 µM | 4.82±0.03 | 15 µM | >100 µM | – | 4.65±0.09 | 23 µM | 19 µM | – | – | – | – | –
Cl.O=C(O)c1cc(NS(=O)(=O)c2ccccn2)cc([C@H]2CCN[C@@H]2C(=O)O)c1 (racemic) [(±)-5l, (±)-2,3-trans-3-(3-Carboxy-5-(pyridine-2-sulfonamido)phenyl)pyrrolidine-2-carboxylic acid hydrochloride] | 14 ± 0.9 µM | 4.46±0.08 | 36 µM | >100 µM | – | 4.57±0.04 | 27 µM | ~100 µM | – | – | – | – | –
Cl.O=C(O)c1cc(NC(=O)c2ccccc2)cc([C@H]2CCN[C@@H]2C(=O)O)c1 (racemic) [(±)-5m, (±)-2,3-trans-3-(3-Benzamido-5-carboxyphenyl)pyrrolidine-2-carboxylic acid hydrochloride] | 3.95 ± 0.2 µM | 5.16±0.04 | 6.9 µM | 16 µM | 4.81±0.03 | 4.63±0.04 | 24 µM | ~100 µM | – | – | – | – | –
Cl.O=C(O)c1cc(Br)cc([C@H]2CCN[C@@H]2C(=O)O)c1 [5b, (2S,3R)-3-(3-Bromo-5-carboxyphenyl)pyrrolidine-2-carboxylic acid hydrochloride] | – | 5.63 ±0.05 | 2.4 µM | 10 µM | 4.99 ± 0.04 | 4.60 ± 0.04 | 26 µM | – | 2.42 ± 0.11 µM | 5.88 ± 0.6 µM | > 100 µM | – | –
Cl.O=C(O)c1cc(-c2cnn[nH]2)cc([C@H]2CCN[C@@H]2C(=O)O)c1 [5d, (2S,3R)-3-(3-Carboxy-5-(1H-1,2,3-triazol-5-yl)phenyl)pyrrolidine-2-carboxylic acid hydrochloride] | – | 6.08±0.05 | 0.83 µM | 20 µM | 4.71±0.06 | 4.69 ±0.04 | 21 µM | – | 10 to 50 µM | > 50 µM | > 100 µM | – | IC50 [1]: 3.51 ± 0.18 µM; increase in affinity for native NMDA receptors (native NMDA receptors; compared to 4a): 7 fold; selectivity/preference for NMDA receptors over AMPA and KA receptors (native NMDA receptors; native receptors): 24 fold; IC50 [2]: 18.5 ± 1.54 µM; IC50 [3]: 1.36 ± 0.06 µM; IC50 [4]: 7.28 ± 0.17 µM
Cl.O=C(O)c1cc([C@H]2CCN[C@@H]2C(=O)O)cc(Br)c1Cl [6a, (2S,3R)-3-(3-Bromo-5-carboxy-4-chlorophenyl)pyrrolidine-2-carboxylic acid hydrochloride] | – | – | 1 to 10 µM | >100 µM | – | – | > 100 µM | – | ≥ 100 µM | ≥ 100 µM | ≥ 100 µM | – | –
CNCC[C@@H]1CN[C@H](C(=O)O)[C@H]1c1cccc(C(=O)O)c1 [9b, (2S,3R,4S)-3-(3-Carboxyphenyl)-4-(2-(methylamino)ethyl)pyrrolidine-2-carboxylic acid] | – | – | > 100 µM | >100 µM | – | 4.16 ± 0.02 | 69 µM | – | > 100 µM | ~10 µM | > 100 µM | 99 ± 6% | GluK3 % specific binding (Table 5) (GluK3; [3H]KA): 83 ± 6%; GluK1 % specific binding (Table 5) (GluK1): 50 ± 6%
O=C(O)c1cccc([C@H]2[C@H](CCNCc3ccccc3)CN[C@@H]2C(=O)O)c1 [9c, (2S,3R,4S)-4-(2-(Benzylamino)ethyl)-3-(3-carboxyphenyl)pyrrolidine-2-carboxylic acid] | – | – | > 100 µM | – | – | 4.83 ± 0.05 | 15 µM | – | 2.46 ± 0.54 µM | 2.98 ± 0.96 µM | > 100 µM | 86 ± 6% | –
O=C(O)c1cccc([C@H]2[C@H](CCO)CN[C@@H]2C(=O)O)c1 [9d, (2S,3R,4S)-3-(3-Carboxyphenyl)-4-(2-hydroxyethyl)pyrrolidine-2-carboxylic acid] | – | 4.22 ± 0.03 | 61 µM | 13 µM | 4.89 ± 0.3 | 4.47 ± 0.007 | 35 µM | – | > 10 µM | > 10 µM | > 100 µM | 93 ± 7% | GluK3 % specific binding (Table 5) (GluK3; [3H]KA): 57 ± 2%; GluK1 % specific binding (Table 5) (GluK1): 60 ± 6%
Cl.O=C(O)C[C@@H]1CN[C@H](C(=O)O)[C@H]1c1cccc(C(=O)O)c1 [9e, (2S,3R,4S)-4-(Carboxymethyl)-3-(3-carboxyphenyl)pyrrolidine-2-carboxylic acid hydrochloride] | – | – | > 100 µM | >100 µM | – | – | > 100 µM | – | > 100 µM | > 100 µM | > 100 µM | 97 ± 7% | GluK3 % specific binding (Table 5) (GluK3; [3H]KA): 95 ± 3%; GluK1 % specific binding (Table 5) (GluK1): 93 ± 3%
(2S,3R)-3-(4-Amino-3-carboxyphenyl)pyrrolidine-2-carboxylic acid dihydrochloride [4g] | – | – | > 100 µM | >100 µM | – | – | > 100 µM | – | – | – | – | – | GluK3 % specific binding (GluK3; [7]): (64 ± 4)^d %; GluK1 % specific binding (GluK1; 10 μM ligand concentration, [3H]NF608, mean ± SD (Table 2)): (70 ± 16)^d %; GluK2 % specific binding (GluK2; [7]): (77 ± 5)^d %
